Data published in ChEMBL document CHEMBL4513216, “Probing the Open Global Health Chemical Diversity Library for Multistage-Active Starting Points for Next-Generation Antimalarials” (ACS Infect Dis, 2020).

Experiment: Toxicity liver stage against HepG2, at 10uM
Format: cell-based
Parameters: test concentration 10 uM, cell line HepG2-A16-CD81EGFP
Settings: human, HepG2-A16-CD81EGFP cells; read-out: INHIBITION
Summary of the method: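 Uninfected HepG2-A16-CD81EGFP cells, 3 × 10^3 per well, 1536-well, plated on prespotted compound at 10 μM final, parasite-free screening media added to match infected plates; puromycin 10 μM positive, DMSO 0.5% negative; run in parallel with 48 h PbLuc assay at 37 °C, 5% CO2; viability by CellTiter-Glo luminescence, normalized to controls.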

| Structure (SMILES) | cytotoxicity at 10 µM [%] |
| --- | --- |
| CN(Cc1ccccc1)C(=O)[C@@H]1Cc2[nH]cnc2CN1C | -3.92 |
| COc1cccc(CNC[C@H]2COCc3nc4cccnc4n32)n1 | -1.57 |
| COCC(=O)N1CCN2C(=O)OC[C@H]2C1 | 1.82 |
| CCc1nc(-c2ccc(NC(=O)N3CCCC3)cc2)no1 | 5.03 |
| COCCn1ccc(=O)c(OCC(=O)Nc2ccc(Br)cc2)c1C | 0.185 |
| Cc1cccc(S(=O)(=O)NCC2CCN(c3cnccn3)CC2)c1 | 7.99 |
| O=C(c1nnn(-c2ccc(C(F)(F)F)cc2)n1)N1CCC(O)CC1 | -4.52 |
| CCN(C)C(=O)c1ccc2c(c1)C(c1nc[nH]n1)CN2S(C)(=O)=O (configuration not stated) | -137 |
| CO[C@H]1CN(S(=O)(=O)c2cn(C)cn2)[C@@H]2CCCO[C@H]12 | -132 |
| O=C(c1ccc[nH]1)N1Cc2nccn2CC(Cn2ncccc2=O)C1 (configuration not stated) | 3.66 |
| Cc1nc(Nc2ccc(Cl)cn2)sc1C(=O)NC(C)C | 14 |
| NC(=O)c1nc(COc2ccc3c(c2)OCO3)no1 | 8.55 |
| CC(C)n1ncc2c1NC(=O)CC21C(=O)Nc2c(Cl)cccc21 (configuration not stated) | -1.58 |
| CCOC(=O)C1CCN(c2nccc(-n3nc(C)cc3C)n2)CC1 | -8.99 |
| COC(=O)CCn1ccc(=O)c2cc(OC)ccc21 | 3.88 |
| CCn1nnnc1-c1cccc(NC(=O)COC2CCCC2)c1 | -0.47 |
| CS(=O)(=O)CCn1ccc(NCc2ccc(C#N)cc2)n1 | 6.56 |
| Cc1cccc(N2CCN(C(=O)CNCCn3cccn3)CC2)c1 | -6.16 |
| CNS(=O)(=O)c1c(C)sc2ccccc12 | 4.18 |
| NC(=O)C1CCN(C(=O)NC(Cc2ccccc2)C(F)(F)F)CC1 (configuration not stated) | -7.72 |
| Cc1nc(C(NC(=O)CN(C)C(C)C)c2ccccc2F)no1 (configuration not stated) | -2.64 |
| CN(Cc1nc2ccccc2[nH]1)C(=O)CN(C)c1ccccc1 | -2.46 |
| CC(C)C(C)N(C)Cc1nnc(-c2ccc(Br)s2)o1 (configuration not stated) | -1.65 |

| Structure (SMILES) | cytotoxicity at 10 µM [%] |
| --- | --- |
| COc1cc2nc(C)sc2cc1NC(=O)CN(C)C(C)C | -3.93 |
| Cc1ccc(C(NC(=O)CCNC(=O)c2ccoc2)C(F)(F)F)cc1 (configuration not stated) | 9.49 |
| Cc1nn(-c2ccccc2)c(C)c1CC(=O)NC1CC(=O)N(C)C1 (configuration not stated) | 6.08 |
| COc1ccc(C)cc1CN1CCN(Cc2nccn2C)C(C)C1 (configuration not stated) | 1.43 |
| COc1cc(CNC2CCCN(c3cccnn3)C2)cc2c1OCO2 (configuration not stated) | -2.22 |
| CNC(=O)CN(C)C1CCN(c2ccc(Cl)cc2)CC1 | -1.15 |
| CCOc1ccc(CNC(C)c2c(C)nn(C)c2C)cc1 (configuration not stated) | -0.00326 |
| Cc1cccc(N(CC(=O)N2CCCCC2)C(=O)C2CCCO2)c1 (configuration not stated) | -1.52 |
| CCN(CC1CCOC1)C(=O)c1nc(-c2ccco2)sc1C (configuration not stated) | -0.238 |
| Cc1sc(-c2ccco2)nc1C(=O)NCC1CCOC1 (configuration not stated) | -6.71 |
| CNS(=O)(=O)Cc1ccccc1CNc1ccc(C#N)cn1 | -6.45 |
| COc1ccccc1CN1CCN(CCN2CCOC2=O)CC1 | -11.2 |
| CCC(C)NC(=O)c1cccc(CNC(=O)CC(F)(F)F)c1 (configuration not stated) | 6.99 |
| CCNS(=O)(=O)C1CCN(C(=O)c2ccc(F)cc2)C1 (configuration not stated) | 7.98 |
| CNC(=O)Cc1ccccc1NC(=O)NCc1ccc(SC)cc1 | -1.88 |
| Cc1ncccc1CNc1ccc(OCCO)nc1 | -1.78 |
| Cc1cnn(CC2CCCN2Cc2cc(=O)n3c(C)csc3n2)c1 (configuration not stated) | -2.11 |
| CCC(CC)N(C)S(=O)(=O)c1ccc(CCNC(C)=O)s1 | -3.45 |
| CCn1nc2c(cc1=O)CN(CC(=O)Nc1cc(C(C)C)no1)CC2 | -5.46 |
| CCN(CC)C(=O)c1cc(-c2cccc(Cl)c2)no1 | -8.79 |
| c1cc(CNc2nnc(Cc3ccsc3)o2)cs1 | 0.369 |
| CCc1nnc(C(C)N(C)Cc2c(C)nn(-c3ccccc3)c2C)o1 (configuration not stated) | -9.85 |
| COCc1noc(-c2nn(-c3ccc(F)c(F)c3)c3c2CCC3)n1 | -2.75 |

| Structure (SMILES) | cytotoxicity at 10 µM [%] |
| --- | --- |
| Cn1ccnc1-c1noc(NCc2ccc(Cl)cc2)n1 | -9.46 |
| CN(Cc1nccn1C)C(=O)C1COCC(=O)N1Cc1ccccc1 (configuration not stated) | 1.01 |
| CC(C)Cn1ncc2cc(C(=O)N(C)Cc3cccc(O)c3)cnc21 | -4.67 |
| CS(=O)(=O)c1cccc(S(=O)(=O)NCCCN2CCNC(=O)C2)c1 | -5.87 |
| Cc1csc(NC(=O)C2(C)CCCO2)n1 (configuration not stated) | -2.54 |
| CSCc1cc(C(=O)NC2(C#N)CCSC2)ccc1F (configuration not stated) | -4.59 |
| CNC(=O)NC(=O)COc1c(C(C)=O)ccc(Cl)c1Cl | 26.6 |
| CCn1ccnc1SCCn1cnc2ccsc2c1=O | -2.9 |
| Cc1ccc(C(=O)Nc2ccc(N3CCCC3)cn2)cc1C | 26.9 |
| Cc1nc(C2CCCN2CCOCC2CC2)no1 (configuration not stated) | -4.56 |
| Cc1ccc(CNc2cnn(CC(F)F)c2)cc1C | -0.71 |
| O=C(Nc1ccccn1)C1CC(=O)N(Cc2ccccn2)C1 (configuration not stated) | 2.84 |
| CCNc1nc(-c2cccnc2)c(-c2ccnc(NCCO)n2)s1 | -13.7 |
| NC(=O)c1cc2c(nc1CC1CCCCO1)CCC2 (configuration not stated) | -5.4 |
| Cc1occc1C(=O)Nc1ccc(C(=O)NC[C@H]2CCCN2)cc1 | -10.6 |
| O=C(CN1CCOCC1)N1CCC(c2cc(N3CCCC3)ncn2)CC1 | 3.6 |
| O=C(Nc1nncs1)N1CCCN(C2CCCC2)CC1 | -4.31 |
| C[C@@H]1CN(C2(C(=O)N(C)C)Cc3ccccc3C2)C[C@H](C)O1 | -5.19 |
| Cc1cc(N2Cc3cnn(CCO)c3C2)nc(-c2ccccc2)n1 | -156 |
| O=C1NCC2(CCCN(C(=O)Nc3ccc4scnc4c3)CC2)O1 (configuration not stated) | -5.59 |
| Cc1ccccc1CN1CCC(CNC(=O)Cn2cncn2)CC1 | 3.83 |
| O=C1O[C@@H]2CN(Cc3ccccc3F)C[C@@H]2N1CCCN1CCOCC1 | -4.73 |
| COc1ccccc1Oc1ncccc1CNC(=O)[C@H](N)CC(C)(C)C | -1.73 |

| Structure (SMILES) | cytotoxicity at 10 µM [%] |
| --- | --- |
| CCC(CO)N(Cc1ccccc1C)Cc1ccccc1C(=O)O (configuration not stated) | -6.32 |
| COCC(c1ccccn1)N(C)C(=O)c1cc(-c2ccc(O)cc2)n[nH]1 (configuration not stated) | -4.07 |
| CSCCCN1CCC(c2nnc(Cn3ccnc3)n2C2CC2)CC1 | 0.872 |
| CC(=O)NC1CCN(C(=O)c2cnc(COc3ccccc3)nc2O)C1 (configuration not stated) | -5.3 |
| COc1ccc(CCNC(=O)CN2CCOCS2(=O)=O)cc1 | -2.64 |
| Cc1ccnn1CC(=O)N1CCCN(C2Cc3ccccc3C2)CC1 | -120 |
| CN1CCN(S(=O)(=O)N2CCCCC2CCc2ccc(O)cc2)CC1 (configuration not stated) | -1.94 |
| Cc1nc(N)cc(NCc2csc(N(C)C)n2)n1 | -5.2 |
| CCCSc1ccccc1NC(=O)N1CCN(C(=O)c2ccc[nH]2)CC1 | 3.99 |
| CC(C)n1cnnc1CN(C)Cc1ccc(CN(C)S(C)(=O)=O)o1 | -1.31 |
| CCc1ccc2nc(C)cc(C(=O)NC[C@@H]3CCNC[C@H]3O)c2c1 | -3 |
| CN1CCN(C[C@H]2CC[C@@H](Cc3ccc(CN4CCCC4)cc3)O2)CC1 | -7.32 |
| CCC1(CO)CCCN(Cc2nccn2Cc2ccccc2)C1 (configuration not stated) | -7.35 |
| O=C(CCCN1CCCCC1)N1CCN(C(=O)c2ccc[nH]2)CC1 | 57.8 |
| O=C1OCCN1C1CCN(Cc2cc3n(n2)CCCNC3)CC1 | 12.7 |
| CN(C)c1cc(N(C)Cc2cc(C(C)(C)C)n[nH]2)ncn1 | -0.629 |
| Cc1cnc(CNCc2cnc(-c3ccccc3C)s2)cn1 | -0.37 |
| CCCn1ncc(C(=O)N(CCOC)Cc2c(C)nn(CC)c2C)c1C | -4.97 |
| Cc1cccc(C)c1Oc1ncccc1CNC(=O)C1(C)CCCNC1 (configuration not stated) | 0.687 |
| CCc1ccc2nc(C)cc(C(=O)N[C@@H]3CCCNC3)c2c1 | -5.09 |
| O=C(NC1CC(=O)N(C2Cc3ccccc3C2)C1)c1cnccn1 (configuration not stated) | 0.661 |
| Cc1ccc(NC2CCN(C(=O)c3cscn3)CC2)nn1 | -8.73 |
| CCN(CC)S(=O)(=O)N(C)Cc1ccc2c(c1)OCCO2 | -7.85 |

| Structure (SMILES) | cytotoxicity at 10 µM [%] |
| --- | --- |
| Cc1ccc(C(=O)NCc2cccnc2N(C)C)s1 | -2.12 |
| Cc1ccc(-c2nc(C(=O)N3CCCC(C(N)=O)C3)cs2)c(C)c1 (configuration not stated) | -2.9 |
| COc1c(CNCCNC(=O)c2ccc(C)cc2)c(C(C)C)nn1C | -0.945 |
| Cc1ccc(N2CCCC(NCc3nnc4n3CCCC4)C2=O)cc1 (configuration not stated) | -6.69 |
| Cc1ccc(C)c(OCCC(=O)N2CCCN(CC(N)=O)CC2)c1 | -8.54 |
| CCN(CC1CCCO1)C(=O)Nc1ccc(OC)c(C)c1 (configuration not stated) | -12.9 |
| C1CCCN(C2CCCN(Cc3noc(C4CC4)n3)C2)CC1 (configuration not stated) | -8.84 |
| CCc1nc(CN(C)C2CCN(CCc3cccs3)C2)no1 (configuration not stated) | -8.7 |
| O=C(NCC(=O)N1CCC2(CC1)OCCO2)c1ccoc1 | -9.55 |
| Cc1ccc(F)cc1S(=O)(=O)NCc1cccc(C(=O)N2CCCC2)c1 | -15.1 |
| COc1ccccc1C(=O)N(C)Cc1nnc2ccccn12 | -2.45 |
| CCc1nc(C2CCCN(C(=O)NC3CC3)C2)no1 (configuration not stated) | -15.3 |
| O=C(NCc1cccc(N2CCCCC2=O)c1)[C@@H](O)c1ccccc1 | -8.31 |
| Cc1cnn(CC2CCCN2C(=O)c2cn(-c3ccccc3)nc2C)c1 (configuration not stated) | -9.39 |
| O=C(N[C@H]1CN[C@H]2CCCO[C@H]21)c1ccno1 | -6.92 |
| Cc1cc(C(=O)N2C[C@@H]3COC[C@]3(CN(C)C)C2)sc1C | -146 |
| C[C@H]1CN(C(=O)c2ccoc2)C[C@@]12CCN(CCN(C)C)C2=O | -1.77 |
| O=C(C[C@@H]1COC[C@H]2CN(C(=O)c3cccnc3)C[C@@H]12)N1CCOCC1 | -105 |
| CSCC(=O)N1C[C@@H]2CC[C@H]1CN(Cc1ccccc1)C2 | -14.9 |
| Cc1cccc(CN2C[C@H]3CC[C@@H](C2)N(Cc2c(C)noc2C)C3=O)n1 | 0.296 |
